Screening data (PubChem)
This is a sample that favours compounds with a hit; in the whole collection about 8.9% have one here.
MT stabilizer: microtubule stabilization, imaging screen. HeLa tubulin immunostaining HCS, 24 h; share of cells brighter than vehicle mean+2SD. % tubulin-high responders, % at 10 µM. 0.83% of 200,000 active. AID 2205;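 active means plate Z-score above 3 for both tubulin-high and condensed-nucleus cell shares, with cell loss under 80%, at 10 µM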;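 further: anti alpha tubulin signal scored within the nucleus-defined area of each cell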
Dynein transport: dynein cargo transport inhibition. 3617.4 mouse cells, GR-EGFP nuclear translocation imaging; test concentration mostly 20 µM; stimulated with dexamethasone, 1 µM; hits give low values. z-score, hits read low. 0.47% of 220,000 active;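 active means plate z-score of nuclear minus cytoplasmic receptor signal below a set negative limit, without overly bright fluorescence or cell loss, cut at about -3.5 in these data, passing the limit was not always enough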;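 further: z-score of nuclear minus cytoplasmic ring GR-EGFP intensity difference per well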
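Also added – dexamethasone, 1.0 µM final · Buffer or medium – tet-free, stripped-serum medium · Schedule – induction 48 h, compound 1 h, agonist 30 min · Detection – formaldehyde fixation, Hoechst nuclear stain, 10x automated fluorescence imaging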
b-catenin transl: beta-catenin nuclear translocation modulation; 0.3% of 190,000 active; HeLa beta-catenin nuclear translocation, immunofluorescence imaging; AID 1665; nuclear translocation activity, % at 5 µM;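 active means nuclear translocation activity above 50% at 5 µM, with a well cell count of 50 or more; inconclusive means wells under 50 cells across six images, flagged as toxic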;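 further: per-cell ratio of nuclear to cytoplasmic median beta-catenin stain intensity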
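System: HeLa cells, endogenous beta-catenin; compound dosing: 5 µM primary single dose, 0.1% DMSO, 0.02–20 µM confirmation series; incubation: 24 h compound exposure at 37°C, 5% CO2; signal: beta-catenin immunofluorescence imaging with DAPI; evaluation: % activation, nuclear-to-cytoplasmic median beta-catenin signal ratio per cell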
HSV replic up: increases HSV replication in cells; AID 1956; HSV replication augmentation in cells, fold increase; maximum fold increase; 0.005% of 220,000 active; in the data active means maximum fold increase above about 1.5; inconclusive means no clear call, values can overlap the other calls; tested in PC3 cells
L major viab: reduces viability of Leishmania major promastigotes; resazurin fluorescence viability; inhibition, % at 10 µM; AID 1063; 9% of 200,000 active; in the data active means inhibition above about 50%;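 further: promastigotes grown with compound for 44 hours at 28 °C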
Each line names hits and unclear results; the compound was inactive in the other large screens.

Clc1ccc(OCCCN2CCCC2)cc1Cl	L major viab 91
O=S(=O)(/C=C/c1ccccc1)N1CCN(Cc2ccccc2)CC1	L major viab 78
CC1(C)CC(=O)C(N=Nc2cc(Cl)c(Cl)c(Cl)c2)=C(O)C1	none (no result: b-catenin transl)
COc1ccccc1/C=C/C1(C(=O)NC2CCCC2)CC(=O)N1c1ccc(C)cc1 (centres undefined)	none
Cc1nc(Cl)c2c(n1)NC(=O)CO2	none (no result: MT stabilizer, L major viab)
COc1ccc(C(NC(=O)CC(C)C)NC(=O)CC(C)C)cc1OC	none
COc1ccccc1NC(=O)C(C)N1CCN(C/C=C/c2ccccc2)CC1 (centres undefined)	L major viab 84
Fc1ccc(NC(=S)NCc2cccnc2)cc1	none
Clc1ccc(C[n+]2cc(-c3ccccc3)n3c2CCC3)cc1Cl	L major viab 99
Oc1ccc(/C=N/n2c(-c3ccco3)csc2=Nc2cccnc2)c(O)c1	L major viab 99
C=CCOC(=O)C(C#N)c1nc2ccccc2nc1N1CCN(Cc2ccc3c(c2)OCO3)CC1 (centres undefined)	L major viab 58
O=C(NC(=S)Nc1cccc2ncccc12)c1cccs1	none
Cc1ccc(NC(=S)N/N=C2\CC(C)(C)Oc3ccc(O)cc32)cc1	none
CC1=C(C(=O)OC(C)(C)C)C(c2cccs2)NC(=O)N1 (centres undefined)	L major viab 69
O=C(N/N=C/c1ccc(Cl)cc1Cl)C(=O)NC1CC1	none
CCCc1cc2c(=O)c(-c3ccc4c(c3)OCCO4)coc2cc1OS(C)(=O)=O	L major viab 76
Cc1ccc(C(=O)Nc2ccccc2C(=O)N2CCCC2)cc1[N+](=O)[O-]	L major viab 58 (no result: b-catenin transl)
CCOCC(O)CNC(=O)c1ccc(OC2CCN(C(=O)c3cccnc3)CC2)cc1 (centres undefined)	none (no result: MT stabilizer, L major viab)
CCOc1ccc(N2C(=O)C(CC(=O)Nc3ccc(F)cc3)N(Cc3ccccn3)C2=S)cc1 (centres undefined)	L major viab 67.8
COc1cc(C(N)=O)cc(Br)c1OCc1ccccc1	none
COc1ccc2ccccc2c1CN1CCN(Cc2ccccc2)CC1	L major viab 56
c1ccc(N2CCN(c3nc(NCc4ccco4)c4ccccc4n3)CC2)cc1	L major viab 98
Cc1ccc(NC(=S)NC2CC3CCCC(C2)N3Cc2cccs2)cc1 (centres undefined)	L major viab 92
CCOC(=O)c1ccccc1OC(=O)CS(=O)c1ccccc1[N+](=O)[O-] (centres undefined)	none
CC(C)[C@H](NC(=O)c1ccccc1)C(=O)OCC(=O)N1CC2(C)CC1CC(C)(C)C2 (some centres undefined)	L major viab 53
CCOC(=O)c1ccc(NC(=S)N(CCN2CCCCCC2)Cc2cccs2)cc1	L major viab 96
CCN1C(=O)C(CC(=O)Nc2ccc(F)cc2)N(Cc2cccs2)C1=S (centres undefined)	none
Cc1c(C(=O)Nc2ccc3c4c(cccc24)CC3)cccc1[N+](=O)[O-]	MT stabilizer 22
COc1ccc(C(=O)/C=C/c2ccc(OC)c(O)c2)c(F)c1	L major viab 82
CCOC(=O)c1ccc(NC(=S)N(CCCN2CCN(C)CC2)Cc2cccs2)cc1	none
CCn1cc([N+](=O)[O-])c(C(=O)N2N=C(c3ccc4ccccc4c3)CC2c2ccccc2O)n1 (centres undefined)	HSV replic up inconclusive
O=C1CC(c2ccccc2)CC2=C1C=Nc1ccccc1N2 (centres undefined)	MT stabilizer 21
CCCC(=O)Nc1ccc(-c2ccc(NC(=O)CCC)cc2)cc1	none
CCOCCCNS(=O)(=O)c1ccc(NC(=O)N2c3ccccc3Sc3ccccc32)cc1	L major viab 99.9
O=C(NCc1ccccc1)c1ccc(Cl)nc1	none
OC(COCc1ccc(Cl)cc1)CN1CCc2ccccc2C1 (centres undefined)	L major viab 73
CCOc1ccc(OCCOCCN2CCc3ccccc3C2)cc1	L major viab 91
CCO[C@@H]1OC(C(=O)NCc2nc3ccccc3[nH]2)=C[C@H](C(C)(C)C)[C@H]1CCCO	none (no result: MT stabilizer, Dynein transport, b-catenin transl, L major viab)
Cc1nc(-c2cccc(S(=O)(=O)N3CCCCC3)c2)cs1	none (no result: MT stabilizer, L major viab)
CCn1c(C)nc2cc(C(=O)N/N=C/c3ccc(O)cc3)ccc21	none
COc1ccccc1NS(=O)(=O)c1cc(NC(=O)CCC2CCCC2)ccc1N1CCOCC1	L major viab 98.6
CCn1ccnc1CN(C)Cc1cn(-c2cccc(C)c2)nc1-c1cccc(F)c1	L major viab 99
CCN(CC)c1ccc(/C=C/C(=O)C2C(=O)C=C(C)OC2=O)cc1 (centres undefined)	HSV replic up inconclusive
CCOC(=O)c1nn(-c2ccc(F)cc2)c(C)c1C(C)=O	none
CCCCNC(=O)CCSc1nc2nc(C)cc(C)n2n1	none
CCn1c(O)c(/C=N/N=C/c2ccccc2)c2ccc(C3=NNC(=O)CC3)cc21	L major viab 89 (no result: b-catenin transl)
COC(=O)N/N=C(\C)c1ccc2ccccc2c1OC(F)F	L major viab 55.7
CCOC(Cn1c(-c2ccc(OC)cc2)nc2ccccc21)OCC	L major viab 64.5 (no result: b-catenin transl)
c1ccc2c(N3CCCCC3)nc(N3CCCCC3)nc2c1	L major viab 68 (no result: HSV replic up)
CS(=O)(=O)N1CCC(C(=O)Nc2cccc(C(F)(F)F)c2)CC1	none
CCc1nc(SCc2cccnc2)c2c(=O)n(C)c(=O)n(C)c2n1	none
COc1ccc(OC)c(/C=C/C(=O)Nc2cccc(S(=O)(=O)N3CCCC3)c2)c1	none
Cc1no[n+]([O-])c1COc1cccc(/C=C2\N=C(c3ccccc3)OC2=O)c1	L major viab 64
Cc1nc2c(-c3ccc(F)cc3)c(C)nn2c(C)c1CCC(=O)NC(C)CCc1ccco1 (centres undefined)	L major viab 100
Cc1ccccc1NC(=O)/C(=C/c1ccccc1)c1ccccc1	none
CC1=C(C(=O)OCC2CCCO2)C(c2ccncc2)C2=C(CCCC2=O)N1 (centres undefined)	none (no result: HSV replic up)
COC(=O)c1sc2ccccc2c1NC(=O)c1ccc(S(=O)(=O)N2CC(C)CC(C)C2)cc1 (centres undefined)	none
CCn1cc(C(=O)NCc2ccccn2)c(=O)c2cc(F)c(N3CCN(C)CC3)cc21	none (no result: MT stabilizer, Dynein transport, L major viab)
Cc1onc(-c2ccccc2)c1C(=O)N1CCN(C(=O)c2ccco2)CC1	none
COC(=O)C1=C(C)N(c2ccc(Cl)cc2)/C(=C/c2cccs2)C1=O	none
O=C(NC(=S)NC1CCCc2ccccc21)c1ccco1 (centres undefined)	none
COc1ccc(/C=N/NC(=O)c2cccc(NC(=O)c3ccccc3Cl)c2)cc1OC	none
CCOC(=O)C1(CCCc2ccccc2)CCN(C2CCN(C(C)=O)CC2)CC1	L major viab 77.5
COC(=O)c1ccc(Nc2cc(C)nc3ccc(C)cc23)cc1	b-catenin transl 62 (no result: MT stabilizer, L major viab)
CCOC(=O)C1(Cc2ccccc2C(F)(F)F)CCN(C(C)COC)CC1 (centres undefined)	none
Cc1nnc2sc(SCc3ccccc3)nn2c1=O	none
COc1ccc(/C=N/NC(=O)c2nc(-c3ccccc3)cc(-c3ccccc3)n2)cc1O	L major viab 98.9
c1ccc(Cn2c(CNc3nc4ccccc4n3CCN3CCOCC3)nc3ccccc32)cc1	L major viab 59
COc1ccccc1N(CC(O)Cn1c2ccccc2c2ccccc21)S(=O)(=O)c1ccccc1 (centres undefined)	L major viab 54
Oc1ccc(-c2csc(-c3ccccc3)n2)cc1O	L major viab 58.7
